Data set [1] deals with Human alphaherpesvirus 3. Nature of the data set: Antiviral activity against Thymidine kinase-positive Varicella-zoster virus Oka infected in HEL assessed as reduction in virus plaque formation. The conditions noted are these: Human alphaherpesvirus 3, strain Oka vaccine. In kind it is functional, organism-based. The essentials:
(§1)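 Confluent HEL fibroblast cultures were inoculated with 20 PFU of VZV together with varying compound concentrations. Plaque formation was recorded once complete in untreated infected controls. EC50 is the concentration that reduced viral plaque formation by 50%.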

Data set [2] relates to Human alphaherpesvirus 3. Kind of data set: Antiviral activity against Thymidine kinase-negative Varicella-zoster virus 07-1 infected in HEL assessed as reduction in virus plaque formation. In kind it is functional, organism-based. The conditions noted are these: Human alphaherpesvirus 3, 07-1. The essentials: as §1
The test system of data set [3] is Respiratory syncytial virus. Nature of the data set: Antiviral activity against Respiratory syncytial virus infected in HeLa cells assessed as inhibition of virus-induced cytopathogenicity. In kind it is functional, organism-based. The essentials: (§2)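 Confluent host-cell monolayers in 96-well plates were inoculated with 100 CCID₅₀ of virus while exposed to a range of test compound concentrations. Cytopathic effect was scored once it was complete in untreated infected controls. EC₅₀ is the concentration that reduces virus-induced cytopathogenicity by 50%.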
On the technique in general: Cytopathic effects are the visible damage that an infection or toxin causes in cultured cells.

The subject of data set [4] is HeLa. Kind of data set: Cytostatic activity against human HeLa cells assessed as inhibition of proliferation after 72 hrs by Coulter cell counting method. In kind it is functional, cell-based. The essentials:
(§3)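 (5–7.5) × 10⁴ tumor cells per well were exposed to test compound at 37 °C in humidified CO₂. Incubation ran 48 h for L1210 and 72 h for CEM and HeLa. Cells were then counted in a Coulter counter. IC₅₀ is the concentration that inhibits cell proliferation by 50%.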

For data set [5], the system named is CCRF-CEM. Nature of the data set: Cytostatic activity against human CEM cells assessed as inhibition of proliferation after 72 hrs by Coulter cell counting method. In kind it is functional, cell-based. The essentials: as §3
Data set [6] deals with L1210. Kind of data set: Cytostatic activity against mouse L1210 cells assessed as inhibition of proliferation after 48 hrs by Coulter cell counting method. The format is functional, cell-based. The conditions noted are these: L1210, 48 h. The essentials: as §3
The test system of data set [7] is Vesicular stomatitis virus. Nature of the data set: Antiviral activity against Vesicular stomatitis virus infected in HeLa cells assessed as inhibition of virus-induced cytopathogenicity. In kind it is functional, organism-based. The essentials:
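HeLa cell monolayers (confluent) were infected with 100 CCID50 of VSV in the presence of serial compound concentrations. Viral cytopathicity was read when complete in untreated infected controls. EC50 is the concentration that reduced virus-induced cytopathogenicity by 50%.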

Data set [8] can be described thus: Cytotoxicity against MDCK cells assessed as reduction in cell viability by MTS assay. In kind it is cell-based, Canis lupus familiaris. The conditions noted are these: dog. The essentials:
(§4)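 Uninfected host cells were exposed to test compound, and viability was read by the colorimetric MTS assay. CC₅₀ is the concentration causing a 50% decrease in cell viability.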
On the technique in general: Tetrazolium assays rely on reduction of a dye to a coloured formazan, in cell work by metabolically active cells.

Data set [9] concerns Influenza A virus H3N2. Kind of data set: Antiviral activity against Influenza A virus H3N2 infected in MDCK cells assessed as inhibition of virus-induced cytopathogenicity. In kind it is functional, organism-based. The essentials:
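Confluent MDCK cell cultures were infected in the presence of varying compound concentrations. Cytopathicity was recorded once complete in untreated virus-infected controls, scored visually and by MTS colorimetric assay. EC50 is the concentration that reduced virus-induced cytopathogenicity by 50%.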

Data set [10] can be described thus: Cytotoxicity against feline CRFK cells assessed as reduction in cell viability by MTS assay. In kind it is cell-based, Felis catus. As to conditions: cat. The essentials:
as §4

For data set [11], the system named is Felid alphaherpesvirus 1. Kind of data set: Antiviral activity against Feline herpesvirus 1 infected in HEL cells assessed as inhibition of virus-induced cytopathogenicity. In kind it is functional, organism-based. As to conditions: Felid alphaherpesvirus 1, HEL. The essentials:
as §2

Data set [12] relates to Human alphaherpesvirus 1. Kind of data set: Antiviral activity against HSV-1 infected in HEL cells assessed as inhibition of virus-induced cytopathogenicity. In kind it is functional, organism-based. As to conditions: Human alphaherpesvirus 1, HEL. The essentials: as §2
Data set [13] deals with Human alphaherpesvirus 2. Kind of data set: Antiviral activity against HSV-2 infected in HEL cells assessed as inhibition of virus-induced cytopathogenicity. The format is functional, organism-based. The conditions noted are these: Human alphaherpesvirus 2, HEL. The essentials: as §2

Activity calls are given as the source filed them. The calls are words filed in the database; no cut-off is given here. Bounds are passed on as bounds.

As for `O=c1cnn(Cc2cn(C[C@H](OCc3ccccc3)[C@@H](O)P(=O)(OCc3ccccc3)OCc3ccccc3)nn2)c(=O)[nH]1`, the results for the concentration for a half-maximal effect (EC50) in data set [1] and in [2] were 63.7 µM and 70 µM, respectively. Further, the inhibition result in data set [3] and in [7] was “inactive” each time. Further, the IC50 (commonly the midpoint of a concentration-inhibition curve) in [4] turned out to be 64 µM; in data set [5], 71 µM; in data set [6], 78 µM.

For `Cc1cn(Cc2cn(C[C@H](OCc3ccccc3)[C@@H](O)P(=O)(OCc3ccccc3)OCc3ccccc3)nn2)c(=O)[nH]c1=O`, the concentration for half-maximal inhibition (IC50) in [4], in data set [5] and in [6] was above 200 µM each time. The CC50 (in general, the concentration that lowers cell viability or growth by half) in [8] is above 100 µM. Also, the MCC in [8] is above 100 µM. For the same molecule, the 50% effective concentration (EC50) (in general, the concentration that produces a half-maximal response) in data set [9] was found to be 20 µM.

For the molecule `O=C(c1ccccc1)n1c(=O)c2ccccc2n(Cc2cn(C[C@H](OCc3ccccc3)[C@H](O)P(=O)(OCc3ccccc3)OCc3ccccc3)nn2)c1=O`, in [10], the MCC was at least 4 µM. Further, the EC50 in data set [11] amounted to 4 µM; in [12] it was 2.9 µM; in data set [13], 4 µM. In addition, the IC50 in data set [4] was determined as 5.1 µM; in data set [5] it was 4.7 µM; in [6] it was 4.7 µM.

In the case of `Cn1c(=O)c2c(nc(Cl)n2Cc2cn(C[C@H]3OC(C)(C)O[C@H]3[C@@H](O)P(=O)(OCc3ccccc3)OCc3ccccc3)nn2)n(C)c1=O`, the EC50 in data set [1] was found to be 55.7 µM. Besides, the IC50 stood at 85 µM in data set [4], 51 µM in data set [5] and 58 µM in data set [6].

Values taken from ChEMBL document CHEMBL3352515, “Design, synthesis, antiviral and cytostatic activity of ω-(1H-1,2,3-triazol-1-yl)(polyhydroxy)alkylphosphonates as acyclic nucleotide analogues” (Bioorg Med Chem, 2014).
